The array DNA melting data of Ke et al. (doi:10.1101/2024.01.08.574731)

Assays:
[1] = folding enthalpy; higher = less favourable; fluorescence melt of hairpins on a sequencing array, two-state fit; details: sodium 0.088 M
Outline: (§1)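 Melting temperature and folding enthalpy were derived from bootstrapped two-state fits. The fitted temperatures were raised by 9.35 °C to agree with UV melts, and four replicates were combined by inverse variance. The underlying data were Cy3 fluorescence images of library hairpins, with annealed Cy3 and quencher oligos, on a sequenced MiSeq flow cell in 50 mM Na-HEPES pH 8.0, 25 mM NaCl, taken in 2.5 °C steps up to 60 °C, normalised to pre-quench Cy3 and to control constructs.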

[2] = melting temperature; fluorescence melt of hairpins on a sequencing array, two-state fit, raised by 9.35 °C to match UV melts; details: sodium 0.088 M
Outline: as §1

Row | Sequence | folding enthalpy [1] [kcal/mol] | Tm [2] [°C]
1 | GAAGGTGGAAACACCTTC (((((((....))))))) | -37.7 | 64.6
2 | GTAATTCGAAAGAATAC (((.(((....)))))) | -15.2 | 32
3 | GATCAGTTGGCTGATC ((((((....)))))) | -43 | 54.3
4 | GTCTGGCGAAAGCCGGAC (((.(((....))).))) | -25.6 | 69
5 | GAACTGCGAAAGCAATTC (((.(((....))).))) | -21.7 | 36.7
6 | GGCAGCGAAAGCTTGGCC ((((((....)))..))) | -23.7 | 52.7
7 | AGCAAGAAATTGCT (((((....))))) | -16 | 39.3
8 | GCCTTGGGAAACCAGGGC (((.(((....))).))) | -46.8 | 52.7
9 | GATCGTGTGAACGATC ((((((....)))))) | -39.2 | 62.7
10 | GCGACCGAAAGGTTTCGC ((((((....)))..))) | -24.1 | 49
11 | GTTGTGGGAAACCGCAAC ((((.((....)).)))) | -43 | 53.8
12 | GCGAACACTCGC ((((....)))) | -23.5 | 45
13 | GAATAAGGAAACTTGTTC (((.(((....))).))) | -17 | 29.6
14 | GTGCGGACGAAAGTCCAC (((..(((....)))))) | -12 | 60.9
15 | GCCTGGGGAAACCTAGGC ((((.((....)).)))) | -31.5 | 54.4
16 | GTGATTCGAAAGAAGCAC (((.(((....))).))) | -43.9 | 56.5
17 | GGAGGACGAAAGTCTTCC (((.(((....))).))) | -30.1 | 53.5
18 | GCAGCGCGAAAGCGTGGC ((..(((....)))..)) | -23.1 | 64.2
19 | GCCACCGAAAGGTACGGC ((((((....)))..))) | -24.9 | 49
20 | GATCCCTTGGGGGATC ((((((....)))))) | -46.9 | 60.1
21 | GATCATCGGTATGATC ((((((....)))))) | -34.2 | 46.5
22 | GACGGCGGAAACGCCGCC (.(((((....))))).) | -8.56 | 54.9
23 | GTTACGGGAAACTGTGAC ((.((.(....).)).)) | -24.5 | 32.5

Row | Sequence | folding enthalpy [1] [kcal/mol] | Tm [2] [°C]
24 | CGTGCGGAAACGCGCACG ((((((....)))..))) | -34.2 | 64
25 | GGCCGTGGAAACACGGTC (.(((((....))))).) | -24.3 | 65.3
26 | GTCAGATCGAAAGATGAC (((..(((....)))))) | -22.2 | 38.1
27 | GGTATGGGAAACCATGCC ((.((((....)))).)) | -37.4 | 51.3
28 | GAAACAGGAAACTGTTTC (((((((....))))))) | -41.9 | 55.5
29 | GCTCGCGGAAACGTGAGC ((((.((....)).)))) | -37.6 | 64.9
30 | GCGACTGCGAAAGCACGC (((..(((....)))))) | -15.3 | 48.8
31 | GTCTTCGAAAGAAAGAC ((((((....))).))) | -21.8 | 42.6
32 | GCGGCCGTCCGC ((((....)))) | -25.8 | 58.6
33 | GCGTAGCGAAAGCAGCGC (((..((....))..))) | -16.6 | 65.4
34 | GCCTGGCGAAAGCCAAGC ((.((((....)))).)) | -17.5 | 57.7
35 | GCGGCGGGAAACCGCCAC (.(((((....))))).) | -10.5 | 52.6
36 | GAAGTTGGAAACGACTTC (((((.(....).))))) | -39 | 47.4
37 | GCATGTGGAAACATGTGC (((..((....))..))) | -31.6 | 49.6
38 | GTCGCCCGAAAGGGGAC (((.(((....)))))) | -21.4 | 55.2
39 | GATCTGCCCACAGATC ((((((....)))))) | -37 | 52.4
40 | GATCCTGCTGAGGATC ((((((....)))))) | -52.2 | 51.4
41 | GCAGGGCGAAAGCGCAGC ((.(.((....)).).)) | -11.9 | 54.8
42 | GCTTCGCGAAAGCGCCGC ((..(((....)))..)) | -12.2 | 44.7
43 | GATCGGTCGTCCGATC ((((((....)))))) | -40.9 | 60.2
44 | GGGGTGGGAAACCATCCC (((.(((....))).))) | -41.7 | 56.6
45 | CGCTCCGGAAACGGCGCG (((.(((....))).))) | -39.5 | 56.9
46 | GCTTTCGAAAGAACTAGC ((((((....)))..))) | -12.3 | 25.4

Row | Sequence | folding enthalpy [1] [kcal/mol] | Tm [2] [°C]
47 | GTGGCGTCGAAAGACCAC (((..(((....)))))) | -12.9 | 44.5
48 | GCTTGGCGAAAGCAGAGC (((..((....))..))) | -18.2 | 54
49 | GCCTTGCGAAAGCAGGGC (((.(((....))).))) | -29.5 | 69
50 | GGCATCGAAAGATGGGCC ((((((....)))..))) | -19.2 | 46.8
51 | GATCCGACCACGGATC ((((((....)))))) | -36.9 | 61.3
52 | GTTCTGGGAAACCGGAAC ((((.((....)).)))) | -41.5 | 50.9
53 | GATCCTCGAAGGATC ((((((...)))))) | -26.7 | 50.1
54 | GATCGAGCATCGATC ((((((...)))))) | -41.3 | 58.7
55 | GATCTCTTCTGAGATC ((((((....)))))) | -39.8 | 54.7
56 | GGTGCCGAAAGGCATACC ((((((....)))..))) | -11.6 | 48.2
57 | GCGAACTATCGC ((((....)))) | -20.6 | 45.4
58 | GATCACCGTAGTGATC ((((((....)))))) | -51.1 | 57
59 | GTCGTCGGAAACGACGGC (.(((((....))))).) | -25.2 | 65.5
60 | CTCTCGAAAGAGAG (((((....))))) | -21.5 | 53.3
61 | GGTTACGGAAACGTAGCC ((.((((....)))).)) | -28.6 | 51.7
62 | GAGAACGAAAGTTTTCTC ((((((....)))..))) | -30.2 | 38.4
63 | GGTACTGGAAACAATACC ((((.((....)).)))) | -12 | 26.7
64 | GTGGCCGGAAACAGCCAC (((((.(....).))))) | -47.6 | 54.5
65 | GTTAGCGAAAGCTAAAAC ((((((....)))..))) | -13.2 | 33.4
66 | TGGCTGAAAAGCCA (((((....))))) | -18.4 | 57.9
67 | GATCGAGGAAACTTGGTC ((.(.((....)).).)) | -8.03 | 22.6
68 | GTTTCCGAAAGGAGAAC ((((((....))).))) | -16.5 | 34.7
69 | GATTTAGGAAACTAGATC (((.(((....))).))) | -27.5 | 28.3
